For data set [1], the system named is PDE activity in HEK-293 cells. The data set can be described thus: Effects of PDE inhibitors on forskolin-induced Ca2+ influx in HEK-293 cells. The note with it: C460W/E583M channels, 1 μM forskolin, IBMX 10 or 100 μM, RO-20-1724 10 μM. It is filed as cell-based, human.
A further data set relates to HEK-293 cells. The data set can be described thus: Equilibration of PDE inhibitors across the plasma membrane. It is filed as cell-based, human. The following applies: data not shown.
Another data set concerns CNG channel. The data set can be described thus: CNG channel activity in excised patches with PDE inhibitor. It counts as biochemical, rat. The note with it: 100 μM IBMX, data not shown. In outline:
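Patch clamp on rat olfactory CNG channels expressed from an adenovirus vector. Gigaohm seals were formed, then patches were excised by shearing the cell off the pipette with a liquid jet. Currents were elicited by 250-ms pulses to +50 and −50 mV from a 0 mV holding potential and sampled at five times the filter setting.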

Data set [2] deals with PDE activity in GH4C1 cells. The data set can be described thus: Effect of PDE inhibitors on forskolin-induced Ca2+ influx in GH4C1 cells. It is filed as cell-based, rat. The following applies: Δ61–90/C460W/E583M channels, 10 μM forskolin, 1 μM nimodipine.
The test system of a further data set is high Km PDE. The note with it: high Km PDE in GH3 and GH4C1 cells; ref Gautvik et al. 1982; cited from earlier work.

As for `CC(C)Cn1c(=O)n(C)c(=O)c2[nH]cnc21` [IBMX, 3-isobutyl-1-methylxanthine], the “effect on forskolin-induced Ca2+ influx” value in data set [1] is on record as “significant forskolin-induced Ca^2+ influx was observed”. Also, in the data set on HEK-293 cells, the “time to complete equilibration across the plasma membrane” value was less than 180 s. For the same molecule, the “effect on CNG channel activity in excised patches” value in the data set with CNG channel was “did not alter CNG channel activity”. Moreover, the “effect on PDE activity / forskolin-induced Ca2+ influx” value in data set [2] is “significantly inhibited PDE activity”.

Turning to `Nc1ncnc2c1ncn2[C@@H]1O[C@@H]2COP(=O)(O)O[C@H]2[C@H]1O` [cAMP], the Michaelis constant (Km) with high Km PDE was 28.6 µM.

Usually Km stands for the substrate concentration at which the rate is half of its maximum.

The values are drawn from publication PMC2233745 (The Journal of General Physiology, 2001).
